# Only some compounds are listed: those with a hit (about 2.1% of all), similar ones and a draw of the others.
# CXCR6 inh = CXCR6 (human) receptor inhibition | AID 602244 | O00574 | CHO-K1 PathHunter CXCR6 beta-arrestin, luminescence | 0.36% of 360,000 active | inhibition, % at 20 µM; in the data active means inhibition above about 34%, passing the limit was not always enough;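 further: antagonist mode with CXCL16 agonist at 10 nM final; 0% = 10 nM CXCL16 with DMSO and 100% = unstimulated wells without agonist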
# EBI2 antag = blocks human EBI2 receptor beta-arrestin signaling; P32249; EBI2 beta-arrestin recruitment, luminescence, 7a,25-OHC stimulated; inhibition, % at 5 µM; 0.81% of 360,000 active; in the data active means inhibition above about 38%;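 further: enzyme fragment complementation signal reports receptor beta-arrestin coupling in cells; 0% = agonist plus DMSO wells and 100% = wells without agonist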
# APJ antag = APJ receptor antagonism. P35414. CHO-K1 APJ beta-arrestin complementation, luminescence. inhibition, % at 20 µM. 0.32% of 330,000 active. AID 2521;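 active means inhibition above about 40% at 20 µM, limit read from the data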;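 further: cells challenged with 10 nM apelin-13 agonist together with compound; plate controls were apelin-13 plus DMSO wells for no effect and DMSO wells lacking apelin-13 for full effect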
# Target sequence (P35414 whole entry, looked up): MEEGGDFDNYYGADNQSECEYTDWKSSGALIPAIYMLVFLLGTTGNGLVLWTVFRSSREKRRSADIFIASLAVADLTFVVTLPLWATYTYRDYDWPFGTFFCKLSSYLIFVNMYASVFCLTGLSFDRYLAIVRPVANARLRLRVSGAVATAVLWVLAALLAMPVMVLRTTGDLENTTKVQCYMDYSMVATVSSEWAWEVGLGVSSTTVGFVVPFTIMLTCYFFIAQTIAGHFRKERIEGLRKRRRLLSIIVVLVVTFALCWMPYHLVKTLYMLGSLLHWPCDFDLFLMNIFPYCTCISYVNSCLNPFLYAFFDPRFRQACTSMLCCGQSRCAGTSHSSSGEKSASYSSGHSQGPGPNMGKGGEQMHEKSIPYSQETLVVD
# m5-HT2A agonist = agonists of mouse serotonin 5-HT2A receptor (HTR2A); 0.66% of 360,000 active; CHO-K1 mHTR2A beta-arrestin complementation, luminescence; percent of 30 µM serotonin response; activation, % at 7.6 µM; AID 624169; P35363;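 active means activation above a run cutoff, the mean activation of all tested compounds plus 3 SD, cut at about 14% in these data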;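 further: 0% = plate median of compound wells and 100% = 30 µM serotonin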
# CCR6 antagonist = blocks CCL20-driven beta-arrestin recruitment at human CCR6. inhibition, % at 20 µM. P51684. CHO-K1 CCR6 PathHunter beta-arrestin, luminescence, CCL20-stimulated. 0.49% of 340,000 active;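 active means compounds whose inhibition of the agonist-driven luminescence signal at 20 µM reaches about 50%, limit read from the data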;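 further: cells stimulated with CCL20 at 14 nM final; plate controls were DMSO with CCL20 for no effect and DMSO without agonist for full effect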
# APJ ag = activates the human apelin receptor APJ; P35414; CHO-K1 APJ PathHunter beta-arrestin, luminescence; 0% DMSO wells, 100% apelin; activation, % at 20 µM; 0.11% of 330,000 active;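 active means activation more than six SD over the plate average, tested at 20 µM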;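 further: 0% = DMSO alone and 100% = apelin-13 at 10 nM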
#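 Assay system: CHO-K1 cells stably expressing ProLink-tagged human APJ and arrestin–beta-gal acceptor. Compound dosing: 20 µM single point, 1% DMSO. Times: 16-18 h seeding, 90 min dark compound exposure, 60 min detection. Detection: beta-gal luminescence. Evaluation: APJ–arrestin association signal. Controls: negative DMSO alone, positive Apelin-13 at 10 nM.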
# EBI2 conf = EBI2 (human) antagonism, single concentration confirmation. shares compounds with EBI2 antag. EBI2 beta-arrestin luminescence, 7a,25-OHC antagonism. inhibition, % at 5 µM. 29% of 2,400 active. AID 651997;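 active means inhibition of at least 50%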
# EBI2 ag = activates EBI2, counter-screen for EBI2 antagonists. shares compounds with EBI2 antag. EBI2-expressing cells, agonist mode, luminescence, 60 min; 0% vehicle, 100% 7α,25-dihydroxycholesterol control. activation, % at 5 µM. 2,400 tested, under 10 active. AID 652000;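 active means activation of at least 50%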
# bGal cs = counter-screen for EBI2 antagonists: E. coli beta-galactosidase inhibition; shares compounds with EBI2 antag; purified beta-galactosidase, luminescent Galacton Star, 15 min; inhibition, % at 5 µM; 1% of 2,400 active; AID 652176;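 active means replicate-average signal at least 3 plate SD below neutral wells, shown as high inhibition, flagging enzyme-inhibiting false positives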;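 further: 0% = DMSO wells with enzyme and 100% = wells lacking enzyme; higher means stronger loss of beta-gal luminescence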
# * marks the source's active call; other numbers are inactive results; . = not tested or not shown.
SMILES,CXCR6 inh,EBI2 antag,APJ antag,m5-HT2A agonist,CCR6 antagonist,APJ ag,EBI2 conf,EBI2 ag,bGal cs
O=C(c1ccc(Br)cc1)N1CCC(C(=O)N2CCN(c3ccccc3)CC2)CC1,-8,79*,10,-3,25,-2,39,0,-11
O=C(Nc1cccc(F)c1)C1CCN(C(=O)c2ccc(Br)cc2)CC1,2,45*,-2,-3,17,-3,21,-2,-8
COc1ccc(-c2cc(C(=O)NCc3ccc(F)cc3)[nH]n2)c(C)c1,-2,10,.,-10,.,.,.,.,.
CCOc1ccc(N2C(=O)CC(NC3CCN(C(=O)c4cccs4)CC3)C2=O)cc1 (stereo unspecified),-5,7,18,-2,9,2,.,.,.
NS(=O)(=O)c1ccc(NC(=O)CN2CCN(S(=O)(=O)c3cccs3)CC2)cc1,-3,1,18,6,5,-2,.,.,.
CN(Cc1cccc(Cl)c1Cl)C(=O)c1cccc(S(=O)(=O)N2CCN(Cc3ccccc3)CC2)c1,-4,54*,-10,-5,8,3,18,0,-14
CCC(=O)N1CCC1(C)C(=O)Nc1ccc2nc(C)ccc2c1 (stereo unspecified),-6,-4,.,1,.,.,.,.,.
CC(=O)Nc1ccc(S(=O)(=O)N2CCN(CC(O)COc3ccc4ccccc4c3)CC2)cc1 (stereo unspecified),-14,57*,-24,-2,7,0,24,1,4
O=C(COC(=O)Cc1c[nH]c2ccccc12)Nc1ccccc1C(F)(F)F,2,-3,-13,4,3,-3,.,.,.
Cc1ccccc1CN(C)C[C@@H]1OCc2cnnn2CCCC(=O)N([C@H](C)CO)C[C@H]1C,-6,3,.,2,.,.,.,.,.
COC(=O)c1ccc(N=c2sc(C(=O)OC)cc(=O)n2C)cc1,3,66*,.,5,21,.,78*,-1,-16
COc1ccc(Cl)cc1S(=O)(=O)N(C)CC(=O)N1CCOCC1,2,0,-20,3,11,0,.,.,.
CCOC(=O)N1CCN(C(=O)CNC2CCCCCCC2)CC1,3,45*,9,-2,13,-5,11,0,4
O=C(NCCOc1ccc(Cl)cc1)c1cccc(S(=O)(=O)N2CCCC2)c1,-6,56*,15,4,15,-2,47,-1,-10
CCn1c2ccccc2c2cc(NC(=O)C(C)OC(=O)c3ccc(NC(=O)CC#N)cc3)ccc21 (stereo unspecified),-1,-14,10,-2,7,-1,.,.,.
O=C(Nc1cc(S(=O)(=O)N2CCOCC2)ccc1Cl)c1cc([N+](=O)[O-])ccc1Cl,-14,2,-1,-1,-16,2,.,.,.
Cc1occc1-c1nnc(SCC(N)=O)n1Cc1ccccc1,-2,10,-8,-2,0,-1,.,.,.
C=CCOc1ccc(/C=C/C(=O)N2CCCN(S(=O)(=O)c3c(C)noc3C)CC2)cc1,-6,63*,2,1,-5,2,48,-1,-5
Cc1ccc2c(CC(=O)N3CCN(S(=O)(=O)c4ccc5c(c4)OCCO5)CC3)coc2c1,0,50*,1,5,-3,-1,13,-1,-10
Cc1ccc(C(=O)COC(=O)COc2ccccc2[N+](=O)[O-])s1,6,-5,5,-3,-2,-4,.,.,.
COc1ccccc1N(CC(=O)Nc1ccc(Br)cc1F)S(=O)(=O)c1cccs1,10,22,23,-9,1,-3,.,.,.
CCOC(=O)C1CCN(CC(=O)Nc2cc(C)nn2-c2nc3ccccc3s2)CC1,12,55*,8,2,4,-3,22,1,-9
O=C(CCC1CCCC1)NNC(=O)COc1ccc(Br)cc1,2,79*,6,-2,-1,-1,37,-1,-7
CN(CCc1ccccc1)C(=O)c1cccc(NC(=O)Cc2cccc(NC(=O)C3CCN(C(=O)C4CCCCC4)CC3)c2)c1,1,11,.,-1,2,.,.,.,.
COCCN(C(=O)c1csnn1)C(C(=O)NC1CCCC1)c1ccc(C)cc1 (stereo unspecified),5,6,16,3,9,-2,.,.,.
SMILES,CXCR6 inh,EBI2 antag,APJ antag,m5-HT2A agonist,CCR6 antagonist,APJ ag,EBI2 conf,EBI2 ag,bGal cs
O=S(=O)(Nc1ccccc1)c1ccc(NS(=O)(=O)c2c(F)cccc2F)cc1,-4,-10,9,-3,7,-1,.,.,.
CCc1cc(-c2nc(N)ncc2-c2ccc(Br)cc2)c(O)cc1OC,4,77*,7,-6,-7,-1,48,-1,-6
Cc1cccc(NC(=O)C2CCN(C(=O)c3ccc(F)cc3)CC2)n1,9,0,10,-2,-6,-6,.,.,.
COc1cc(OC)cc(C(=O)NC(=S)Nc2cc3oc4ccccc4c3cc2OC)c1,15,17,10,-1,25,-5,.,.,.
COc1ccc(OC)c(C(=O)c2ccc(C(=O)Nc3ccc4ccccc4c3)cc2)c1,2,88*,5,-5,2,-2,55*,-1,-9
Cc1cc(=O)n2c(C(=O)Nc3ccc(C(=O)OC(C)C)cc3)c(C(=O)Nc3ccccc3)sc2n1,27,12,4,0,11,-3,.,.,.
O=C(c1ccc(Cl)cc1)N1CCC(O)(CSc2ccc(Cl)cc2Cl)CC1,-16,66*,-16,-5,-8,1,56*,1,12
CC(NC(=O)CCNC(=O)c1ccc(Br)cc1)c1ccc(S(N)(=O)=O)cc1 (stereo unspecified),0,-9,13,-1,0,-4,.,.,.
O=C(c1cc(=O)c2ccccc2o1)N1CCN(c2cccc(Cl)c2)CC1,-2,51*,-13,-6,-6,-4,42,1,6
Cc1cccc(OCC(=O)N/N=C/c2cn[nH]c2-c2ccc(Cl)c(Cl)c2)c1,-15,39*,-10,2,-6,9,1,0,-11
O=c1[nH]c(CN2CCN(c3ncccn3)CC2)nc2c(Br)cc(Br)cc12,5,3,-3,-1,7,-5,.,.,.
COCCCn1c(=O)/c(=C\c2ccccc2OC(F)F)s/c1=C(/C#N)C(=O)NC(C)C,11,60*,0,2,2,0,51*,0,0
